Compounds with a hit are over-represented: about 2.6% of the library has one in this group of screens.
SENP7 block – SENP7 protease inhibitors, primary screen, biochemical, luminescence, uHTS | recombinant SENP7, Z-RLRGG-aminoluciferin luminescence, 40 min | inhibition, % at 5 µM | 330,000 tested, 1.5% active;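 active means inhibition above about 50% at the single test dose, limit read from the data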;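 further: plate controls were DMSO with enzyme for no effect and no enzyme buffer wells for full effect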
Target sequence (Q9BQF6 706-1050 limits assumed): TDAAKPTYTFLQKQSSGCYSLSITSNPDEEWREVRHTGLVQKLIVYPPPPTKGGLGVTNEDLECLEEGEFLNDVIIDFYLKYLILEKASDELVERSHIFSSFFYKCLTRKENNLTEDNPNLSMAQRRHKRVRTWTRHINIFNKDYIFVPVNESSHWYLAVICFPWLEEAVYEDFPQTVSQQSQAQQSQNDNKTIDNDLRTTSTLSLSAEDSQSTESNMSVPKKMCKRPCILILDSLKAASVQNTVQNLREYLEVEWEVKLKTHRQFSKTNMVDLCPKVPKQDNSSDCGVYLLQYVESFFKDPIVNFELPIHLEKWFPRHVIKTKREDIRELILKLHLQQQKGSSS
SENP8 block-1 – SENP8 protease inhibitors, primary screen, biochemical, luminescence; AID 2540, 2010; inhibition, % at 10 µM; purified SENP8, Z-RLRGG-aminoluciferin cleavage; Sentrin-specific protease 8 (Homo sapiens), Q96LD8; 330,000 tested, 1.2% active; in the data active means inhibition above about 50%
Platelet DG rel – inhibitors of platelet dense granule secretion, primary screen, cell-based, MLPCN, human platelets; human platelet-rich plasma, SFLLRN dense granule ATP release, luminescence; inhibition, %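 (compounds screened at 7.5 µM in platelet-rich plasma)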; 300,000 tested, 0.22% active; AID 1663, 2009;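 active means mean replicate score, as percent of positive control, at or above 50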
SENP6 inh – SENP6 protease inhibitors, primary screen, biochemical, luminescence, uHTS; Sentrin-specific protease 6 (Homo sapiens), Q9GZR1; AID 2599, 2010; inhibition, % at 10 µM; Recombinant SENP6 catalytic domain, aminoluciferin luminescence; 330,000 tested, 1.8% active;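 active means inhibition above about 50% at the single tested dose, limit read from the data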;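 further: plate controls were DMSO wells with enzyme for no effect and DMSO wells lacking enzyme for full effect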
SENP8 block-2 – human SENP8 protease inhibitors, primary screen, biochemical, fluorescence, Nedd8 protein substrate, uHTS; recombinant SENP8; AID 602440, 2012; Sentrin-specific protease 8 (Homo sapiens), Q96LD8; inhibition, % at 20 µM; 360,000 tested, 0.64% active; in the data active means inhibition mostly above about 40%, no sharp cut-off; inactive means mostly below about 27%
SENP1 FRET inh – human SENP1 catalytic domain inhibitors, primary screen, biochemical, FRET, uHTS; recombinant SENP1 catalytic domain, CyPet-SUMO1-YPet FRET cleavage; Sentrin-specific protease 1 (Homo sapiens), Q9P0U3; 360,000 tested, 0.21% active; AID 624204, 2012; inhibition, % at 10 µM;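 active means inhibition at least 30% at 10 µM, raw YFP signal under a set limit, fluorescence ratio 0.5 to 1.5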;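 further: 0% = enzyme with DMSO and 100% = no enzyme wells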
Target sequence (Q9P0U3 419-644 limits assumed): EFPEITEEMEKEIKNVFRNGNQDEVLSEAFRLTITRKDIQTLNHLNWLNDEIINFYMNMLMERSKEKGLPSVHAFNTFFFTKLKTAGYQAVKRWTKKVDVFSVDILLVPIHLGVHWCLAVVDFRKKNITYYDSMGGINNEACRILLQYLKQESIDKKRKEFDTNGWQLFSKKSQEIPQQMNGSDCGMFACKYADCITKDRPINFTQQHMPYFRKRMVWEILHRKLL
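Material: hSENP1 catalytic domain, recombinant; medium: Tris pH 8 with BME, BSA, NP40 and catalase; compound: single concentration of 10 µM compound, 0.5% DMSO final; technique: FRET read of cyan and yellow fluorescence; timing: 50 min enzyme reaction, room temperature, light-protected; reagent: SFCypet-SUMO1-SFYpet substrate at 25 nM; control set: no-enzyme low, enzyme-DMSO high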
An asterisk follows results filed as active; ! = a repeat was not active.

For COc1ccccc1-c1noc(-c2ccccc2)n1 the results were SENP7 block 93*, SENP8 block-1 87*, Platelet DG rel 12, SENP6 inh 92*, SENP8 block-2 17 and SENP1 FRET inh 3.
For COCCN(C(=O)Cc1csc(-c2cccc(Cl)c2)n1)c1c(N)n(Cc2ccccc2)c(=O)[nH]c1=O the results were SENP8 block-2 -460 and SENP1 FRET inh -35.
Screening CCN(CC)S(=O)(=O)c1cccc(NC(=O)/C=C/c2ccc([N+](=O)[O-])cc2)c1 returned SENP7 block 6, SENP8 block-1 -1, Platelet DG rel -4, SENP6 inh 10, SENP8 block-2 15 and SENP1 FRET inh 6.
For COc1ccc(NC(=O)Cc2c(F)c(F)c(F)c(F)c2F)cc1OC the results were SENP7 block 10, SENP8 block-1 3, Platelet DG rel -1, SENP6 inh 5, SENP8 block-2 11 and SENP1 FRET inh 0.
For Clc1ccc(OCc2nc(-c3ccncc3)no2)c(Br)c1 the results were SENP7 block 15, SENP8 block-1 22, Platelet DG rel 26, SENP6 inh 34, SENP8 block-2 5 and SENP1 FRET inh 2.
`O=C(Nc1ccon1)c1ccc(Br)o1` gave SENP7 block -5, SENP8 block-1 -11, Platelet DG rel -2, SENP6 inh -22, SENP8 block-2 18 and SENP1 FRET inh 0.
CC(=O)OCC(=O)[C@@]1(O)CC[C@H]2[C@@H]3CCC4=CC(=O)C=C[C@]4(C)[C@@]3(Cl)[C@@H](Cl)C[C@@]21C was read as SENP7 block 6, SENP8 block-1 -3, Platelet DG rel 0, SENP6 inh 3, SENP8 block-2 3 and SENP1 FRET inh 0.
`Cc1ccc(S(=O)(=O)NC2=C(N3CCN(c4ccccc4F)CC3)C(=O)c3ccccc3C2=O)cc1` gave SENP7 block 27, SENP8 block-1 0, Platelet DG rel 4, SENP6 inh 26, SENP8 block-2 46*! and SENP1 FRET inh -5.
Screening C=CCC[C@@H](Cc1ccc(F)cc1)C(=O)OC[C@@H]1CCCN1C(=O)[C@@H](CC=C)CC(=O)N(CCO)Cc1ccccc1 returned SENP7 block -6, SENP8 block-1 -6, SENP6 inh -14, SENP8 block-2 17 and SENP1 FRET inh 0.
For CCOC(=O)/C(C#N)=C/c1cc2ccccc2nc1Cl the results were SENP7 block -4, SENP8 block-1 -2, Platelet DG rel -1, SENP6 inh -5, SENP8 block-2 -2 and SENP1 FRET inh 1.
`Clc1ccc2[nH]c(-c3ccccc3)cc2c1` gave SENP7 block 60*, SENP8 block-1 62*, SENP6 inh 70*, SENP8 block-2 -372 and SENP1 FRET inh -1.
Screening COC1=C(N)C(=O)c2nc(-c3nc(C(=O)O)c(C)c(-c4ccc(OC)c(OC)c4O)c3N)ccc2C1=O returned SENP7 block 67*, SENP8 block-1 82* and SENP6 inh 80*.
COc1cc(S(=O)(=O)Nc2c(C)nn(C)c2C)ccc1NC(C)=O was read as SENP7 block 11, SENP8 block-1 -5, Platelet DG rel -1, SENP6 inh -1, SENP8 block-2 0 and SENP1 FRET inh 0.
Screening Cc1cc2ccccn2c1C(=O)c1ccc(N/N=C/c2ccc(C(=O)O)cc2)c([N+](=O)[O-])c1 returned SENP8 block-2 66* and SENP1 FRET inh 1.
`CN(C)Cc1cc(O)c(CN(C)C)cc1O` gave SENP7 block -2, SENP8 block-1 7, Platelet DG rel -6, SENP6 inh 32, SENP8 block-2 55* and SENP1 FRET inh 32*.
COc1cc2c(cc1OC)-c1cc(Nc3ccc(F)cc3)nc(=O)n1CC2 was read as SENP7 block -9, SENP8 block-1 6, Platelet DG rel 95*, SENP6 inh -12, SENP8 block-2 -224 and SENP1 FRET inh -10.
Screening Cc1ccc(/C=C2\SC(=S)N(C3CCS(=O)(=O)C3)C2=O)o1 (centres undefined) returned SENP7 block 11, SENP8 block-1 -6, Platelet DG rel 7, SENP6 inh 23, SENP8 block-2 56* and SENP1 FRET inh -60.
O=C(CCN1C(=O)/C(=C/c2ccc(F)cc2)SC1=S)NCCc1ccc(O)cc1 was read as SENP7 block -10, SENP8 block-1 4, Platelet DG rel -4, SENP6 inh -4, SENP8 block-2 17 and SENP1 FRET inh 3.
Screening Oc1ccc(N=Nc2ccc3c(c2)OCCO3)c(O)c1 returned SENP7 block 91*, SENP8 block-1 95*, Platelet DG rel 41, SENP6 inh 95*, SENP8 block-2 45* and SENP1 FRET inh 17.
For COc1cc(/C=C2/C(=O)N(c3ccc(Br)cc3)N=C2C)cc(OC)c1OC the results were SENP7 block 20, SENP8 block-1 -9, Platelet DG rel -2, SENP6 inh 20, SENP8 block-2 49* and SENP1 FRET inh 2.
Screening O=C(Nc1cccc(Cl)c1)c1ccc2c(=O)n3c(nc2c1)CCCCC3 returned SENP7 block 80*, SENP8 block-1 64*, Platelet DG rel 6, SENP6 inh 84*, SENP8 block-2 -5 and SENP1 FRET inh -1.
COc1ccc(Cc2c(-c3ccc(C)cc3)nc3c4ccccc4ccn23)c(C)c1 was read as SENP8 block-2 -355 and SENP1 FRET inh -3.
Screening O=C(O)c1ccc(NC2=C(N3CCOCC3)C(=O)c3ccccc3C2=O)cc1 returned SENP7 block 3, SENP8 block-1 12, Platelet DG rel 19, SENP6 inh 43, SENP8 block-2 53* and SENP1 FRET inh -60.
`[O-][N+]1=c2ccc(Nc3ccccc3)cc2=NC12CCCCC2` gave Platelet DG rel -2, SENP8 block-2 86* and SENP1 FRET inh 11.
O=C(O)c1cc(NN=Nc2cccc([N+](=O)[O-])c2)cc([N+](=O)[O-])c1 was read as SENP7 block 20, SENP8 block-1 57*, Platelet DG rel -2, SENP6 inh 77*, SENP8 block-2 16 and SENP1 FRET inh 1.
O=C(CCc1ccccc1)Nc1nncs1 was read as SENP7 block 6, SENP8 block-1 -6, Platelet DG rel 59*, SENP6 inh 3, SENP8 block-2 6 and SENP1 FRET inh -1.
For COC(=O)c1cccc(NC(=O)c2ccccc2)c1 the results were SENP7 block 0, SENP8 block-1 -9, Platelet DG rel -1, SENP6 inh -4, SENP8 block-2 13 and SENP1 FRET inh 3.
